Measurements from ChEMBL document CHEMBL1151801, “Synthesis of new indeno[1,2-e]pyrimido[4,5-b][1,4]diazepine-5,11-diones as potential antitumor agents” (2008).

Assays:
Type in all cases: functional
MDA-MB-435 = assay: Antitumor activity against human MDA-MB-435 cells after 48 hrs by SRB assay; details: MDA-MB-435, 48 h
In short: (§1)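 NCI in vitro human tumor cell line screen. Cells were exposed continuously to compound for 48 h at five concentration levels (100, 10, 1.0, 0.1 and 0.01). Growth was estimated by sulforhodamine B protein staining. GI50 is the concentration giving a 50% reduction in net protein increase relative to control cells over the incubation.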

MOLT-4 = assay: Antitumor activity against human MOLT4 cells after 48 hrs by SRB assay; details: MOLT-4, 48 h; in short: as §1
A549 = assay: Antitumor activity against human A549 cells after 48 hrs by SRB assay; details: A549, 48 h; for CC50: read-out: LC50 (the source's name); in short: as §1
NCI/ADR-RES = assay: Antitumor activity against human NCI/ADR-RES cells after 48 hrs by SRB assay; in short: as §1
BT-549 = assay: Antitumor activity against human BT549 cells after 48 hrs by SRB assay; details: BT-549, 48 h; for CC50: read-out: LC50 (the source's name); in short: as §1
NCI-H460 = assay: Antitumor activity against human NCI-H460 cells after 48 hrs by SRB assay; details: NCI-H460, 48 h; for CC50: read-out: LC50 (the source's name); in short: as §1
SF-295 = assay: Antitumor activity against human SF295 cells after 48 hrs by SRB assay; details: SF-295, 48 h; for CC50: read-out: LC50 (the source's name); in short: as §1
MCF7 = assay: Antitumor activity against human MCF7 cells after 48 hrs by SRB assay; details: MCF7, 48 h; in short: as §1
PC-3 = assay: Antitumor activity against human PC3 cells after 48 hrs by SRB assay; details: PC-3, 48 h; for CC50: read-out: LC50 (the source's name); in short: as §1
M14 = assay: Antitumor activity against human M14 cells after 48 hrs by SRB assay; details: M14, 48 h; in short: as §1
OVCAR-5 = assay: Antitumor activity against human OVCAR5 cells after 48 hrs by SRB assay; details: OVCAR-5, 48 h; in short: as §1
SNB-19 = assay: Antitumor activity against human SNB19 cells after 48 hrs by SRB assay; details: SNB-19, 48 h; in short: as §1
TK-10 = assay: Antitumor activity against human TK10 cells after 48 hrs by SRB assay; details: TK-10, 48 h
In short: (§2)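 NCI in vitro human tumor cell line screen. Continuous 48 h drug exposure at five concentrations (100, 10, 1.0, 0.1 and 0.01 µM). Cell growth estimated by sulforhodamine B protein staining. GI50 defined as the concentration giving 50% reduction in net protein increase versus control cells over the incubation.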

SK-MEL-5 = assay: Antitumor activity against human SK-MEL-5 cells after 48 hrs by SRB assay; details: SK-MEL-5, 48 h; in short: as §1
LOX IMVI = assay: Antitumor activity against human LOXIMVI cells after 48 hrs by SRB assay; in short: as §1
Malme-3M = assay: Antitumor activity against human MALME-3M cells after 48 hrs by SRB assay; in short: as §1
SK-MEL-28 = assay: Antitumor activity against human SK-MEL-28 cells after 48 hrs by SRB assay; details: SK-MEL-28, 48 h; in short: as §1
UACC-62 = assay: Antitumor activity against human UACC62 cells after 48 hrs by SRB assay; details: UACC-62, 48 h; in short: as §2
RXF 393 = assay: Antitumor activity against human […] cells after 48 hrs by SRB assay; details: RXF 393, 48 h; in short: as §1
[1] = read-out: LC50 (the source's name)

SMILES	GI50 (MDA-MB-435)	LC50 (MDA-MB-435)	GI50 (MOLT-4)	LC50 (MOLT-4)	GI50 (A549)	CC50 (A549)	GI50 (NCI/ADR-RES)	LC50 (NCI/ADR-RES)	GI50 (BT-549)	CC50 (BT-549)	GI50 (NCI-H460)	CC50 (NCI-H460)	GI50 (SF-295)	CC50 (SF-295)	GI50 (MCF7)	LC50 (concentration causing 50% net cell kill) (MCF7)	GI50 (PC-3)	CC50 (PC-3)	other results
CSc1nc2c(c(=O)[nH]1)NC1=C(C(=O)c3ccccc31)C(c1ccccc1)N2 (stereo unspecified)	490 nM	> 100 µM	5.24 µM	> 100 µM	6.98 µM	> 100 µM	4.54 µM	> 100 µM	5.35 µM	> 100 µM	3.16 µM	> 100 µM	1910 nM	> 100 µM	2.4 µM	> 100 µM	3.64 µM	> 100 µM	
CSc1nc2c(c(=O)[nH]1)NC1=C(C(=O)c3ccccc31)C(c1ccc(F)cc1)N2 (stereo unspecified)	1650 nM	> 100 µM	19.5 µM	> 100 µM	12.6 µM	> 100 µM	6.42 µM	> 100 µM	8.5 µM	> 100 µM	5.1 µM	> 100 µM	3670 nM	> 100 µM	5.18 µM	> 100 µM	7.72 µM	> 100 µM	GI50 (M14): 6.29 µM; CC50 (M14; [1]): > 100 µM; GI50 (OVCAR-5): 17.7 µM; CC50 (OVCAR-5; [1]): 95.6 µM; GI50 (SNB-19): 15.9 µM; CC50 (SNB-19; [1]): > 100 µM; GI50 (TK-10): 12.9 µM; CC50 (TK-10; [1]): > 100 µM; GI50 (SK-MEL-5): 6.13 µM; CC50 (SK-MEL-5; [1]): > 100 µM; GI50 (LOX IMVI): 8.78 µM; CC50 (LOX IMVI; [1]): 95.2 µM; GI50 (Malme-3M): 19.6 µM; CC50 (Malme-3M; [1]): > 100 µM; GI50 (SK-MEL-28): 9.03 µM; CC50 (SK-MEL-28; [1]): > 100 µM; GI50 (UACC-62): 3.04 µM; CC50 (UACC-62; [1]): > 100 µM; GI50 (RXF 393): 14.5 µM; CC50 (RXF 393; [1]): 92.8 µM
